Measured values reported in article PMC4757811 (Biochemistry, 2015).

Columns and labels:
ErbB2 = ErbB2 interaction, co-immunoprecipitation; format: binding; settings: 293T cells cotransfected with ErbB2 and Brk; ErbB2 immunoprecipitated
In short: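 Flag-tagged wild-type or mutant Brk and full-length ErbB2 were co-transfected into 293T cells with polyethylenimine (8 μL per μg DNA in 150 mM NaCl), 24 h after plating. Cells were lysed at 48 h in RIPA buffer with protease/phosphatase inhibitors. Lysate (1 mg/mL) was precleared on protein G agarose, then taken with 1 μg anti-ErbB2 (1 h, 4 °C) and protein G (4 h, 4 °C). After washing, blots were probed with anti-ErbB2 and anti-Flag.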

Erk1/2 [1] = experiment: Erk1/2 phosphorylation in 293T cells, Western blot; format: cell-based; settings: not serum starved
In short: (§1)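 293T cells (1×10^6) transfected 24 h after plating with Flag-tagged wild-type or mutant Brk using polyethylenimine. Lysed 48 h post-transfection in RIPA buffer (pH 7.5) with protease and phosphatase inhibitors, then SDS-PAGE and PVDF blotting.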

Erk1/2 [2] = format: cell-based; settings: 293T cells, serum starved, 10 ng/mL EGF for 2.5 min
In short: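 293T cells were PEI-transfected with Flag-Brk (wild-type or mutant) and serum-starved overnight. They were then stimulated with 10 ng/mL EGF for 2.5 min, lysed in RIPA buffer with inhibitors, and resolved by SDS-PAGE on PVDF. Blots were probed for phospho-Erk1/2 (Thr202/Tyr204), total Erk1/2 and Flag.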

p130Cas = experiment: Cas phosphorylation in 293T cells, Western blot; format: cell-based; settings: 293T cells cotransfected with Brk and Cas
In short: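 293T cells were cotransfected with V5-His-tagged p130Cas and Flag-tagged wild-type or mutant Brk using polyethylenimine, then harvested 48 h later in RIPA buffer with inhibitors. Lysates were analysed by SDS-PAGE and PVDF Western blotting. Probes were anti-phospho-p130Cas (Tyr249), anti-p130Cas and anti-Flag.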

β-catenin = β-catenin phosphorylation and binding, immunoprecipitation from 293T cells; format: cell-based; settings: 293T cells coexpressing β-catenin; for binding to β-catenin (in words): Flag antibody; for phosphorylation of β-catenin (in words): anti-phosphotyrosine; for binding and phosphorylation of β-catenin (in words): compared to wild-type Brk
In short: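 Flag-tagged β-catenin was coexpressed with Flag-Brk (wild-type or mutant) in 293T cells by PEI transfection, and lysates were made 48 h later in RIPA buffer. Lysate (1 mg/mL) was precleared on protein G agarose (1 h, 4 °C), incubated with 1 µg anti-β-catenin (1 h, 4 °C), then captured on protein G for 4 h at 4 °C. After three RIPA washes, SDS elution and blotting, membranes were probed with anti-phosphotyrosine and anti-β-catenin, then reprobed with anti-Flag for Brk association.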

MCF-10a cells = experiment: Growth of stable MCF-10a cells; format: cell-based; settings: MCF-10a stable cells; compared to Brk WT
SkBr3 cells = experiment: Growth of stable SkBr3 cells; format: cell-based
Akt and Erk1/2 = Akt and Erk1/2 activation in SkBr3 cells; format: cell-based; settings: SkBr3 breast cancer cells
Akt = Akt phosphorylation in 293T cells, Western blot; format: cell-based; settings: phospho-Akt (Ser473)
In short: as §1

STAT3 = STAT3 phosphorylation in 293T cells, Western blot; format: cell-based; settings: compared to control cells or wild-type Brk
In short: as §1

NIH-3T3 cells [3] = experiment: Anchored growth of stable NIH-3T3 cells; format: cell-based; settings: NIH-3T3 stable cells, 20 000 cells plated in duplicate; hemocytometer
In short: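 NIH-3T3 lines stably expressing wild-type or mutant Brk were made by MSCV-PIG retroviral infection with 8 µg/mL Polybrene. Selection used puromycin (2 µg/mL) from 48 h postinfection, and lines with equivalent GFP expression were used. Cells (20 000) were plated in duplicate in 12-well plates. At each time point over several days they were trypsinized and counted by hemocytometer. Representative of three experiments; standard deviations shown.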

NIH-3T3 cells [4] = experiment: Nonanchored growth of stable NIH-3T3 cells; format: cell-based; settings: NIH-3T3 stable cells, low attachment plates, day 6, triplicate
In short: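 NIH-3T3 lines stably expressing Brk were made by retrovirus with puromycin selection and matched for GFP expression. Cells (20 000) were seeded in triplicate in 24-well low-attachment plates. On day 6 they were centrifuged, resuspended in trypsin and counted by hemocytometer. Representative of two experiments; standard deviations shown.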

## L16F: Brk mutant, SH3 domain, identified in clear cell renal cell carcinoma
ErbB2
  interaction with ErbB2 (in words): increased interaction with ErbB2 compared to wild-type Brk
Erk1/2 [1]
  Erk1/2 phosphorylation (in words): increased phosphorylation of Erk1/2 compared to wild-type Brk
Erk1/2 [2]
  Erk1/2 phosphorylation after EGF stimulation (in words): no appreciable difference between wild-type and L16F Brk following stimulation with EGF
p130Cas
  expression of Brk upon coexpression with Cas (in words): decreased expression
  phosphorylation of Cas (in words): decreased phosphorylation of Cas
β-catenin
  binding to β-catenin (in words): decreased interaction with the protein
  phosphorylation of β-catenin (in words): not able to phosphorylate β-catenin
MCF-10a cells
  proliferation (in words): reduced proliferation relative to wild-type Brk

## L343F: Brk mutant, kinase domain, identified in cutaneous squamous cell carcinoma
p130Cas
  phosphorylation of Cas (in words): greater phosphorylation of Cas compared to wild-type Brk
β-catenin
  binding and phosphorylation of β-catenin (in words): greater binding and phosphorylation of β-catenin as compared to wild-type Brk
SkBr3 cells
  anchored or nonanchored cell growth (in words): no increase in anchored or nonanchored cell growth
Akt and Erk1/2
  activation of Akt and Erk1/2 (in words): increased activation of both Akt and Erk1/2

## N317S: Brk mutant, kinase domain, identified in ovarian carcinoma
Akt
  Akt phosphorylation (in words): still phosphorylated
Erk1/2 [1]
  Erk1/2 phosphorylation (in words): still phosphorylated
STAT3
  phosphorylation of STAT3 (in words): decrease in phosphorylation of STAT3
β-catenin
  binding to β-catenin (in words): bound normally to β-catenin
  phosphorylation of β-catenin (in words): unable to phosphorylate the protein

## P450L: Brk mutant, C-terminal tail adjacent to the inhibitory tyrosine, identified in pancreatic cancer
NIH-3T3 cells [3]
  anchored cell growth (in words): did not survive past Day 6

## R131L: Brk mutant, SH2 domain, found in gastric cancer
p130Cas
  phosphorylation of Cas (in words): greater phosphorylation of Cas compared to wild-type Brk
β-catenin
  binding and phosphorylation of β-catenin (in words): greater binding and phosphorylation of β-catenin as compared to wild-type Brk

## V253M: Brk mutant, kinase domain, identified in head and neck squamous cell carcinoma
STAT3
  phosphorylation of STAT3 (in words): decrease in phosphorylation of STAT3

## WT: Flag-tagged wild-type full length Brk (PTK6)
NIH-3T3 cells [3]
  anchored cell growth (in words): increased cell growth compared to empty vector cells
NIH-3T3 cells [4]
  nonanchored cell growth (in words): increase in nonanchored growth
